# Assay outcomes as filed in PubChem.
# An excerpt weighted towards active compounds, which were near 2.2% of everything screened.
# Tn7 DDE FP – disrupts Tn7 cyclic peptide binding to fibrin D-Dimer-E complex; P02675; FP displacement of FITC-Tn7 peptide from fibrin DD(E); 0% = median of compound wells per plate; inhibition, % at 8.3 µM; actives 0.13% (n = 370,000); AID 720508;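 active = inhibition above the mean of compounds falling within the control limits plus 3 SD of them, cut at about 14% in these data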;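 note: 0% = plate median of compound wells and 100% = 10 µM Aha-Tn7 peptide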
#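 Assay system: Human fibrin DD(E) protein | Medium: Tris buffer with calcium and detergent, pH 7.8 | Reagent: 0.1 µM fluorescent Tn7 | Compound dosing: Single point at 8.3 µM | Times: 10 min preincubation, 3 h with tracer, room temperature | Detection: Fluorescence polarization of the labelled Tn7 tracer | Controls: Aha-Tn7 high control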
# Tn6 DDE FP – inhibitors of Tn6 peptide binding to human fibrin DD(E). P02675. Fibrin DD(E) TRITC-Tn6 fluorescence polarization displacement. inhibition, % at 8.3 µM. actives 0.21% (n = 370,000). AID 720509;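 active = inhibition above a per-campaign cutoff: mean of compounds within control limits plus 3 SD, cut at about 15% in these data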;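 note: 0% = median of all compound wells on the plate and 100% = blocking peptide control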
# MT1-MMP act inh – inhibitors of human MT1-MMP activation; GFP/RFP ratio change, % at 20 µM; HT1080 RFP-PRO-GFP cells, GFP/RFP ratio fluorescence, overnight; percent of plate control window, DMSO zero; actives 0.061% (n = 360,000);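 active = GFP/RFP ratio change of at least 30% with cell ATP level not reduced by more than half and red fluorescence within 50% of control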
#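 Test system: HT1080 RFP-PRO-GFP cells; Benchmarks: DMSO and RFP-L50D-GFP cell wells; Timing: cells overnight before dosing, compound overnight, 37 °C, 5% CO2; Compound: one 20 µM compound dose with 1% DMSO; Read-out: GFP/RFP fluorescence ratio.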
# KLK7 zymogen act – proKLK7 (human) activation, primary screen; purified proKLK7, EDANS-DABCYL substrate fluorescence; 100% is mature enzyme control, 0% vehicle; AID 652039; activation, % at 7 µM; actives 0.9% (n = 370,000); P49862;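 active = activation above the mean of all tested compounds plus 3 SD, computed per campaign excluding outliers beyond control limits, cut at about 13% in these data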
# Neddylation inh – blocks human cullin neddylation. TR-FRET cullin neddylation, biochemical. calls only at 25 µM. actives 0.58% (n = 360,000). AID 651699; in the data active = inhibition above about 36%
# Target sequence (P61081 whole entry, looked up): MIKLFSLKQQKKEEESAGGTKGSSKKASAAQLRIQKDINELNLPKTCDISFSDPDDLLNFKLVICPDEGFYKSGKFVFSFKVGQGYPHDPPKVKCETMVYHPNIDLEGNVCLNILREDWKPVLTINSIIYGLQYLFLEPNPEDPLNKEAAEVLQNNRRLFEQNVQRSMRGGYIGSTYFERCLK
# Target sequence (Q13564 whole entry, looked up): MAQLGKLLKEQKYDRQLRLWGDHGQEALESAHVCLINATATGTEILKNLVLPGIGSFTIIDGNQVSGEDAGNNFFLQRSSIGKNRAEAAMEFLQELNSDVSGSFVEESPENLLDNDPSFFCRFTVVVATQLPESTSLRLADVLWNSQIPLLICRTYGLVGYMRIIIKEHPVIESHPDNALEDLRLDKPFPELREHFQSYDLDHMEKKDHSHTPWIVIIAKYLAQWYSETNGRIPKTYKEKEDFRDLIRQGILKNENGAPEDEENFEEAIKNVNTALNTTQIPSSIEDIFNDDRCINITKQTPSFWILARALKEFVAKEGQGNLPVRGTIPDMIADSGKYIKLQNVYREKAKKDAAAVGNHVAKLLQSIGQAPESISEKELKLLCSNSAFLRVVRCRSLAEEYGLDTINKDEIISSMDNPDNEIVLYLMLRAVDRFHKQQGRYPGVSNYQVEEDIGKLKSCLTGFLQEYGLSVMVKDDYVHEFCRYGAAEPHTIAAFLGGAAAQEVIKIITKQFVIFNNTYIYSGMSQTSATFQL
# SKN-1 inh – inhibitors of C. elegans SKN-1; C. elegans VP596 Pgst-4::GFP/RFP ratio, acrylamide-induced, 24 h; AID 624304; inhibition, % at 21.8 µM; actives 0.49% (n = 360,000);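 active = interference check ratio from 0.5 to 1.5 plus GFP to RFP signal ratio inhibition reaching or exceeding a fixed threshold, cut at about 30% in these data, passing the limit was not always enough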
# * = called active by the depositor; i = inactive; · = not tested or not shown; + = active, no number.
SMILES,Tn7 DDE FP,Tn6 DDE FP,MT1-MMP act inh,KLK7 zymogen act,Neddylation inh,SKN-1 inh
CCN(c1ccccc1)c1nc2ccsc2c(=O)s1,-4,-6,-7,1,i,1
Cc1cc(=O)oc2c(C)c(OCC(=O)N3CCN(C(=O)C4COc5ccccc5O4)CC3)ccc12 (stereo unspecified),-5,5,5,-1,i,3
CCn1c2ccccc2c2nc3cc(OC)c(OC)cc3nc21,-1,-1,-5,-19,+,13
CCC(C)NC(=O)CCCCCn1c(=O)[nH]c2cc(OC)c(OC)cc2c1=O (stereo unspecified),-4,-3,6,0,i,-6
Cc1ccc(-c2nc3cccnc3o2)cc1NC(=O)COc1ccc(C(C)(C)C)cc1,-3,1,4,0,i,43*
CCN1CCN(CC(=O)N/N=C/c2cc(Br)cs2)CC1,2,0,0,0,i,4
CN(C)Cc1c(C(=O)N/N=C/c2cccc3ccccc23)nnn1-c1nonc1N,-2,-1,·,0,i,15
N#Cc1cc2c(nc1SCC(N)=O)CCCCC2,5,5,0,2,i,3
C=Cc1c(C)c2cc3[nH]c(cc4nc(cc5nc(cc1[nH]2)C(C)=C5CCC(=O)O)C(CCC(=O)O)=C4C)c(C)c3C=C,-1,31*,18,1,i,17
CCc1nnc(NS(=O)(=O)c2ccc(Nc3ccc([N+](=O)[O-])c4nonc34)cc2)s1,6,-6,2,1,i,51*
CCN=c1scc(-c2ccccc2)n1/N=C/c1ccccn1,·,·,-1,·,i,44*
CN(C)c1ccc(C=c2c3ccccc3n3c2cc(-c2ccc(Cl)cc2)[n+]3C)cc1,1,-16,46,0,i,59
Nc1cc2ccncc2c2ccccc12,-3,4,-19,103*,·,0
CC(C)OC1(c2ccccc2)OC(=O)c2ccccc21 (stereo unspecified),2,5,1,0,i,10
CN(CC(=O)Nc1ccccc1Cl)C(=O)COC(=O)c1ccc(C(F)(F)F)cc1,0,3,2,0,i,-31
O=C(COC(=O)c1ccc(Cl)nc1)Nc1ccc2ccccc2c1,-5,-1,5,0,i,47*
O=C(Nc1ccc(N2CCCC2)cc1)C(c1ccccc1)c1ccccc1,-5,1,-5,0,i,11
Cc1nnc(NC(=O)c2nc(S(=O)(=O)Cc3ccccc3C)ncc2Cl)s1,5,0,2,0,i,-1
Cc1ccc(S(=O)(=O)Nc2cccc(-c3cn4ccsc4n3)c2)cc1,-9,0,3,0,i,24
COC(=O)c1ccc(COC(=O)CNC(=O)C2CCCCC2)cc1,2,6,-1,1,i,3
O=C(c1cnn2c(C(F)F)cc(C3CC3)nc12)N1CCc2ccccc2C1,-2,-6,·,1,i,-9
CCc1ccc(C2C(C#N)=C(N)N(N(C)C)C3=C2C(=O)CCC3)cc1 (stereo unspecified),5,-1,0,0,i,36*
COc1ccc(S(=O)(=O)NCc2cn3c(C)csc3n2)cc1F,2,0,-9,0,i,15
Nc1c(S(=O)(=O)O)cc(NC(=O)c2ccccc2)c2c1C(=O)c1ccccc1C2=O,·,·,57*,·,i,33
CCc1ccc(Nc2oc(C)cc(=O)c2C(C)=O)cc1,-5,-2,-6,-1,i,69*
SMILES,Tn7 DDE FP,Tn6 DDE FP,MT1-MMP act inh,KLK7 zymogen act,Neddylation inh,SKN-1 inh
Fc1ccc2[nH]c3c(N4CCc5ccccc5C4)ncnc3c2c1,-5,-8,3,-1,+,12
N#Cc1c(N)oc(-c2ccc3c(c2)OCO3)c1-c1ccc2c(c1)OCO2,-4,4,-14,-1,i,43*
CC(=O)Nc1cccc(OCC(=O)NS(=O)(=O)c2ccc(Cl)cc2)c1,3,-2,-2,0,i,35*
O=C(CSc1ccc2nnc(-c3cccnc3)n2n1)Nc1ccccc1C(F)(F)F,2,3,1,1,+,-4
O=C(NCC(=O)N1CCOCC1)c1ccc(Cl)c(Cl)c1,-11,-8,1,0,i,37*
COc1ccc(C2=NN(C(=O)CCCC(=O)O)C(c3cn(-c4ccccc4)nc3-c3ccccc3)C2)cc1 (stereo unspecified),-6,0,15,0,i,9
c1csc(-c2cn3ccc4ccccc4c3n2)c1,6,1,1,3,·,39*
Fc1ccc(-c2nnc(-c3ccc(Cl)cc3Cl)o2)cc1,-9,1,-4,0,i,48*
Clc1ccc2nc(-c3ccc(Br)s3)cn2c1,3,-7,8,1,i,70*
COc1cccc2c1C(=O)c1c(O)c3c(c(O)c1C2=O)C[C@@](O)(C(=O)CO)C[C@@H]3O[C@H]1C[C@H](N)[C@H](O)[C@H](C)O1,19*,+,14,1,i,74
COc1cc2nc(Nc3ccc(C)c(Cl)c3)nc(N)c2cc1OC,-1,-5,-1,-2,+,26
Clc1nccc(NCc2ccccc2)n1,-1,-4,1,0,i,8
Cc1cc(C)n2nc(/C(C#N)=C/c3ccccn3)c(C#N)c2n1,-6,-2,-17,1,+,8
O=C(CN1C(=O)S/C(=C\C=C\c2ccccc2)C1=O)Nc1ccccc1C(=O)O,-2,-8,7,1,i,2
COC(=O)c1ccccc1NC(=O)c1c(O)c2c([nH]c1=O)CCCC2,0,-9,-8,0,i,-8
CCN(CC(=O)NC(C)C)C(=O)c1ccc(Cl)cc1,10,-6,3,0,i,8
CC(C(=O)NCc1ccccc1)n1c(Cc2cc(F)cc(F)c2)nc2ccccc21 (stereo unspecified),2,10,0,1,i,20
COc1cccc(C(=O)NCC(=O)N2CCC3(CC2)NCCc2[nH]cnc23)c1,0,9,2,1,i,36*
CC(C)(C)S(=O)(=O)N1C[C@H]2C(=C(CCO)C[C@H]3C(=O)N(c4ccccc4)C(=O)[C@H]32)[C@@H]1CCO,2,-5,·,0,·,·
CSc1cc(-c2ccccc2)[nH]c(=O)c1C#N,-2,-6,2,-10,i,-3
COCCc1nc2ccc(C(=O)N3CCCC(CCCO)C3)cc2o1 (stereo unspecified),-5,3,-4,0,i,-6
O=C(Nc1ccccc1-c1ccccc1)c1ccccc1,-2,4,-1,1,i,9
O=C1/C(=C/c2cccs2)CCC/C1=C\c1cccs1,-2,1,-10,-1,i,38*
